In ChEMBL document CHEMBL1132269, “Self-immolative anthracycline prodrugs for suicide gene therapy” (J Med Chem, 1999):
pIC50: −log10 of the molar value. “And” between values parts separate entries of the source, which are not always exact repeats. Identical values can stand only once.

Assays:
[1] = Half life period in the absence of CPG2 (carboxypeptidase) enzyme; format: ADME
Summary of the method: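 Prodrug at 100 μM in phosphate-buffered saline (pH 7.4), 37 °C, without enzyme; samples injected at timed intervals on reverse-phase HPLC, isocratic methanol/water/10 mM NaH2PO4 (pH 5.0), detection at 500 nm. Chemical half-life from slope of semilog plot.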

[2] = test system: CPG2 (carboxypeptidase); test: Half life period in the presence of CPG2 (carboxypeptidase) enzyme; format: ADME
Summary of the method: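 Prodrug at 100 μM in phosphate-buffered saline (pH 7.4), 37 °C, with 50 mU CPG2; timed samples analysed by reverse-phase HPLC, absorbance 500 nm. Plots linear on linear axes, so apparent half-life taken as time for concentration to fall to half its starting value.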

[3] = test system: MDA-MB-361; test: The compound was tested for intracellular cytotoxicity against MDA MB 361(mammary carcinoma cell line) expressing LacZ (beta-galactosidase).; format: functional, cell-based; conditions: Homo sapiens
Summary of the method: (§1)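 MDA MB 361 breast carcinoma cells stably expressing surface-tethered CPG2 (stCPG2(Q)3), intracellular CPG2 (CPG2*) or control beta-galactosidase (LacZ). Compounds dissolved in DMSO at 10 mM (stock) just before treatment. After exposure, cells harvested and reseeded in quadruplicate at ~2 × 10^3 cells/well. Cells fixed and stained with sulforhodamine-B once control plates reached confluence, absorbance read at 590 nm. Growth expressed as % of control, IC50 interpolated.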

[4] = test system: MDA-MB-361; test: The compound was tested for intracellular cytotoxicity against MDA MB 361(mammary carcinoma cell line) in the presence of CPG2 prodrug; format: functional, cell-based; conditions: Homo sapiens
Summary of the method: (§2)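 Cytotoxicity differential: ratio of a prodrug's IC50 in MDA MB 361 cells expressing stCPG2(Q)3 or CPG2* to its IC50 in LacZ control cells. IC50 values come from a sulforhodamine-B growth assay (cells reseeded in quadruplicate after treatment, stained at control confluence, A590, % control growth, interpolation). Prodrug:drug ratio taken in LacZ cells.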

[5] = Ratio of the intracellular cytotoxicities against MDA MB 361(mammary carcinoma cell line) expressing LacZ (beta-galactosidase). between prodrug and drug.; format: functional
Summary of the method: (§3)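 MDA MB 361 cells stably expressing surface-tethered CPG2 (stCPG2(Q)3) or β-galactosidase control (LacZ) treated with compound (10 mM DMSO stock made fresh), then reseeded in quadruplicate at ~2 × 10^3 cells/well; fixed and sulforhodamine-B stained when controls confluent, A590. IC50 interpolated from % control growth; ratio = LacZ vs stCPG2(Q)3 IC50 or prodrug vs drug IC50 in LacZ cells.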

[6] = test system: MDA-MB-361; test: The compound was tested for extracellular cytotoxicity against MDA MB 361(mammary carcinoma cell line) in the presence of stCPG2 prodrug; format: functional, cell-based; conditions: Homo sapiens; summary of the method: as §2
[7] = Ratio of the extracellular cytotoxicities against MDA MB 361(mammary carcinoma cell line) expressing LacZ and carboxypeptidase stCPG2 of the prodrug.; format: functional; summary of the method: as §3
[8] = test system: MDA-MB-361; test: The compound was tested for extracellular cytotoxicity against MDA MB 361(mammary carcinoma cell line) expressing carboxypeptidase stCPG2.; format: functional, cell-based; conditions: Homo sapiens; summary of the method: as §1
[9] = test system: MDA-MB-361; test: The compound was tested for intracellular cytotoxicity against MDA MB 361(mammary carcinoma cell line) expressing carboxypeptidase G2(CPG2).; format: functional, cell-based; conditions: Homo sapiens; summary of the method: as §1

Structure (SMILES)	half-life [1]	half-life [2]	pIC50 [3]	pIC50 [4]	Ratio [5]	pIC50 [6]	Ratio [7]	pIC50 [8]	pIC50 [9]
COc1cccc2c1C(=O)c1c(O)c3c(c(O)c1C2=O)C[C@@](O)(C(C)=O)C[C@@H]3OC1CC(NC(=O)OCc2ccc(NC(=O)NC(CCC(=O)O)C(=O)O)cc2)C(O)C(C)O1 (stereo partly drawn)	19.8 h	0.645 h	6.95	6.91	6.6	7.54			
COc1cccc2c1C(=O)c1c(O)c3c(c(O)c1C2=O)C[C@@](O)(C(=O)CO)C[C@@H]3OC1CC(NC(=O)OCc2ccc(NC(=O)NC(CCC(=O)O)C(=O)O)cc2)C(O)C(C)O1 (stereo partly drawn)	15.8 h	0.7 h	6.59	7.33	21.3	7.62	5.4 and 10.7		
COc1cccc2c1C(=O)c1c(O)c3c(c(O)c1C2=O)C[C@@](O)(C(=O)CO)C[C@@H]3OC1CC(NC(=O)OCc2ccc(OC(=O)NC(CCC(=O)O)C(=O)O)cc2)C(O)C(C)O1 (stereo partly drawn)	28.4 h	4.46 h	6.55	6.69	23.3	7.04	1.4 and 3		
COc1cccc2c1C(=O)c1c(O)c3c(c(O)c1C2=O)C[C@@](O)(C(C)=O)C[C@@H]3OC1CC(NC(=O)OCc2ccc(OC(=O)NC(CCC(=O)O)C(=O)O)cc2)C(O)C(C)O1 (stereo partly drawn)	24.7 h	2.21 h	6.94	6.39	6.8	6.75	0.3 and 0.7		
COc1cccc2c1C(=O)c1c(O)c3c(c(O)c1C2=O)C[C@@](O)(C(C)=O)C[C@@H]3O[C@H]1C[C@H](N)[C@H](O)[C@H](C)O1 [DAUNORUBICIN]			7.77	7.44		7.68			
COc1cccc2c1C(=O)c1c(O)c3c(c(O)c1C2=O)C[C@@](O)(C(=O)CO)C[C@@H]3O[C@H]1C[C@H](N)[C@H](O)[C@H](C)O1 [DOXORUBICIN]			7.92					7.74	7.48
